Test results: ChEMBL document CHEMBL1649109, “Antiparasitic activities and toxicities of individual enantiomers of the 8-aminoquinoline 8-[(4-amino-1-methylbutyl)amino]-6-methoxy-4-methyl-5-[3,4-dichlorophenoxy]quinoline succinate” (Antimicrob Agents Chemother, 2008)
Calls of active or inactive are those of the source. No cut-off for these calls is given here.

Assays:
Pneumocystis carinii [1] = test: Antimicrobial activity against Pneumocystis carinii infected BALB/c mouse at 2 mg/kg/day, po after 21 days administered 4 weeks postinfection by Giemsa staining method; type: functional, organism-based
Canis familiaris [2] = test: Toxicity in Beagle dog assessed as increase in methemoglobin level at 5.3 mg/kg/day, po measured on day 5; type: organism-based, Canis lupus familiaris; set-up: route oral; settings: in vivo
Outline: (§1)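 Male beagles aged 8–9 months (n = 2) received oral primaquine diphosphate as bulk drug in gelatin capsules on days 1–4 (0.0116 mmol/kg/day as base), dosed by day-1 body weight. Jugular or cephalic blood was drawn before dosing on days 1, 2 and 4, then on days 5, 7, 9, 11, 15, 18, 21, 25 and 29. Methemoglobin was measured by co-oximeter absorbance at four wavelengths.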

Canis familiaris [3] = test: Toxicity in Beagle dog assessed as methemoglobin level at 5.3 mg/kg/day, po after 2 weeks; type: organism-based, Canis lupus familiaris; set-up: route oral; settings: in vivo, 336 h; outline: as §1
Pneumocystis carinii [4] = test: Antimicrobial activity against Pneumocystis carinii infected BALB/c mouse at 2 mg/kg/day, po after 21 days administered 4 weeks postinfection by methenamine silver nitrate staining method; type: functional, organism-based
Plasmodium berghei [5] = test: Antimalarial activity against Plasmodium berghei KBG-173 infected in Swiss(CD-1) mouse assessed as survival at 0.25 mg/kg/day, po treated for 3 days measured on day 34; type: functional, organism-based
Outline: (§2)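 CD-1 mice, 5 weeks old, male or female, groups of five, infected with 5 × 10^4 P. berghei KBG-173 parasitized erythrocytes. Drug in 0.5% hydroxyethylcellulose/0.1% Tween 80, given orally once daily on days 3, 4 and 5 post-infection. Parasitemia from blood films on day +6. Read-out also includes increase in mean survival time over controls and survivors at day +34.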

Plasmodium berghei [6] = test: Antimalarial activity Plasmodium berghei KBG-173 infected in Swiss(CD-1) mouse assessed as mean survival time at 2 mg/kg, po treated 2 day postinfection; type: functional
Outline: (§3)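 CD-1 mice, 5 weeks old, male or female, groups of five, infected with 5 × 10^4 P. berghei KBG-173 parasitized erythrocytes. One 2 mg/kg oral dose given on a single day, from day −3 to +2 relative to inoculation. Controls untreated. Read-out is increase in mean survival time over controls and number alive at day +30.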

Mus musculus = test: Toxicity in Leishmania donovani HU3 infected mouse at 100 mg/kg/day, po treated for 5 days administered 7 days postinfection; type: organism-based; set-up: route oral; settings: in vivo
Outline: (§4)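 L. donovani HU3 amastigotes, 1 × 10^7 given IV to mice. From day 7 post-infection, dosed orally once daily for 5 days in 0.25% methylcellulose-10% ethanol; reference stibogluconate given SC. Mice killed at day 14 post-infection. Parasite burden counted on liver impression smears against untreated controls. ED50 from linear regression, with 95% confidence limits.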

Plasmodium berghei [7] = test: Antimalarial activity Plasmodium berghei KBG-173 infected in Swiss(CD-1) mouse assessed as survival at 2 mg/kg, po treated at day of infection measured on day 30; type: functional, organism-based; set-up: dose 2 mg/kg; outline: as §3
Plasmodium berghei [8] = test: Antimalarial activity Plasmodium berghei KBG-173 infected in Swiss(CD-1) mouse assessed as survival at 2 mg/kg, po pretreated 2 days before infection measured on day 30; type: functional, organism-based; set-up: dose 2 mg/kg; outline: as §3
Plasmodium berghei [9] = test: Antimalarial activity against Plasmodium berghei KBG-173 infected in Swiss(CD-1) mouse assessed as mean survival time at 1 mg/kg/day, po treated for 3 days; type: functional; outline: as §2
Canis familiaris [10] = test: Toxicity in Beagle dog assessed as increase in methemoglobin level at 1.91 mg/kg/day, po after 2 days; type: organism-based, Canis lupus familiaris; set-up: route oral; settings: in vivo, 48 h
Outline: (§5)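 Beagle dogs, one male and one female per enantiomer, given 0.64 mg/kg/day (0.5 mg/kg base) orally for 4 days. After a 5-week washout the same dogs received 1.91 mg/kg/day for 4 days. Methemoglobin sampled from days −6 to 36. Each dog's values are mean of duplicate determinations.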

Plasmodium berghei [11] = test: Antimalarial activity Plasmodium berghei KBG-173 infected in Swiss(CD-1) mouse assessed as survival at 2 mg/kg, po pretreated 1 day before infection measured on day 30; type: functional, organism-based; set-up: dose 2 mg/kg; outline: as §3
Leishmania donovani [12] = test: Antileishmanial activity against Leishmania donovani HU3 infected in mouse assessed as inhibition of parasites in liver at 0.4 mg/kg/day, po treated for 5 days administered 7 days postinfection measured after 14 days post-infection; type: functional; outline: as §4
Plasmodium berghei [13] = test: Antimalarial activity Plasmodium berghei KBG-173 infected in Swiss(CD-1) mouse assessed as survival at 2 mg/kg, po treated 2 day postinfection measured on day 30; type: functional, organism-based; set-up: dose 2 mg/kg; outline: as §3
Plasmodium berghei [14] = test: Antimalarial activity Plasmodium berghei KBG-173 infected in Swiss(CD-1) mouse assessed as mean survival time at 2 mg/kg, po treated 1 day postinfection; type: functional; outline: as §3
Plasmodium berghei [15] = test: Antimalarial activity against Plasmodium berghei KBG-173 infected in Swiss(CD-1) mouse assessed as survival at 4 mg/kg/day, po treated for 3 days measured on day 34; type: functional, organism-based; outline: as §2
Canis familiaris [16] = test: Toxicity in Beagle dog assessed as increase in methemoglobin level at 1.91 mg/kg/day, po after 8 days; type: organism-based, Canis lupus familiaris; set-up: route oral; settings: in vivo, 192 h; outline: as §5
Pneumocystis carinii [17] = test: Antimicrobial activity against Pneumocystis carinii infected BALB/c mouse at 5 mg/kg/day, po after 21 days administered 4 weeks postinfection by methenamine silver nitrate staining method; type: functional, organism-based
Outline: (§6)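 Female BALB/c mice, 6-8 weeks, immunosuppressed with dexamethasone […] in drinking water, then inoculated transtracheally with 10^6 P. carinii. From 4 weeks post-inoculation, drug given in drinking water for 3 weeks, 10 mice/group, intake monitored. Lung impression smears stained with Giemsa or methenamine silver, read blinded. Graded 0-5 on a log scale; group mean ± SE.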

Plasmodium berghei [18] = test: Antimalarial activity Plasmodium berghei KBG-173 infected in Swiss(CD-1) mouse assessed as mean survival time at 2 mg/kg, po treated at day of infection; type: functional; outline: as §3
Pneumocystis carinii [19] = test: Antimicrobial activity against Pneumocystis carinii infected BALB/c mouse at 0.25 mg/kg/day, po after 21 days administered 4 weeks postinfection by Giemsa staining method; type: functional, organism-based; outline: as §6
Pneumocystis carinii [20] = test: Antimicrobial activity against Pneumocystis carinii infected BALB/c mouse at 5 mg/kg/day, po after 21 days administered 4 weeks postinfection by Giemsa staining method; type: functional, organism-based; outline: as §6
Plasmodium berghei [21] = test: Antimalarial activity against Plasmodium berghei KBG-173 infected in Swiss(CD-1) mouse assessed as mean survival time at 0.25 mg/kg/day, po treated for 3 days; type: functional; outline: as §2
Leishmania donovani [22] = test: Antileishmanial activity against Leishmania donovani HU3 infected in mouse assessed as inhibition of parasites in liver at 10 mg/kg/day, po treated for 5 days administered 7 days postinfection measured after 14 days post-infection; type: functional; outline: as §4
Pneumocystis carinii [23] = test: Antimicrobial activity against Pneumocystis carinii infected BALB/c mouse at 1 mg/kg/day, po after 21 days administered 4 weeks postinfection by Giemsa staining method; type: functional, organism-based; outline: as §6
Plasmodium berghei [24] = test: Antimalarial activity Plasmodium berghei KBG-173 infected in Swiss(CD-1) mouse assessed as mean survival time at 2 mg/kg, po pretreated 2 days before infection; type: functional; outline: as §3
Plasmodium berghei [25] = test: Antimalarial activity against Plasmodium berghei KBG-173 infected in Swiss(CD-1) mouse assessed as survival at 1 mg/kg/day, po treated for 3 days measured on day 34; type: functional, organism-based; outline: as §2
Leishmania donovani [26] = test: Antileishmanial activity against Leishmania donovani HU3 infected in mouse assessed as inhibition of parasites in liver at 5 mg/kg/day, po treated for 5 days administered 7 days postinfection measured after 14 days post-infection; type: functional; outline: as §4
Plasmodium berghei [27] = test: Antimalarial activity Plasmodium berghei KBG-173 infected in Swiss(CD-1) mouse assessed as increase in mean survival time over control at 2 mg/kg, po pretreated 1 day before infection
Pneumocystis carinii [28] = test: Antimicrobial activity against Pneumocystis carinii infected BALB/c mouse at 0.25 mg/kg/day, po after 21 days administered 4 weeks postinfection by methenamine silver nitrate staining method; type: functional, organism-based; outline: as §6
Canis familiaris [29] = test: Toxicity in Beagle dog assessed as increase in methemoglobin level at 1.91 mg/kg/day, po; type: organism-based, Canis lupus familiaris; set-up: route oral; settings: in vivo; outline: as §5
Plasmodium berghei [30] = test: Antimalarial activity Plasmodium berghei KBG-173 infected in Swiss(CD-1) mouse assessed as survival at 2 mg/kg, po treated 1 day postinfection measured on day 30; type: functional, organism-based; set-up: dose 2 mg/kg; outline: as §3
Canis familiaris [31] = test: Toxicity in Beagle dog assessed as increase in methemoglobin level at 1.91 mg/kg/day, po after 6 days; type: organism-based, Canis lupus familiaris; set-up: route oral; settings: in vivo, 144 h; outline: as §5
Pneumocystis carinii [32] = test: Antimicrobial activity against Pneumocystis carinii infected BALB/c mouse at 1 mg/kg/day, po after 21 days administered 4 weeks postinfection by methenamine silver nitrate staining method; type: functional, organism-based; outline: as §6
Plasmodium berghei [33] = test: Antimalarial activity Plasmodium berghei KBG-173 infected in Swiss(CD-1) mouse assessed as mean survival time at 2 mg/kg, po pretreated 3 days before infection; type: functional; outline: as §3
Plasmodium berghei [34] = test: Antimalarial activity against Plasmodium berghei KBG-173 infected in Swiss(CD-1) mouse assessed as parasitemia at 1 mg/kg/day, po treated for 3 days measured on day 6
Plasmodium berghei [35] = test: Antimalarial activity against Plasmodium berghei KBG-173 infected in Swiss(CD-1) mouse assessed as reduction in parasitemia at 4 mg/kg/day, po treated for 3 days measured on day 6; type: functional; set-up: scale not given: the % may be the effect or the level left; outline: as §2
Plasmodium berghei [36] = test: Antimalarial activity against Plasmodium berghei KBG-173 infected in Swiss(CD-1) mouse assessed as mean survival time at 4 mg/kg/day, po treated for 3 days; type: functional; outline: as §2
Plasmodium berghei [37] = test: Antimalarial activity against Plasmodium berghei KBG-173 infected in Swiss(CD-1) mouse assessed as parasitemia at 0.25 mg/kg/day, po treated for 3 days measured on day 6

Which Activity (Pneumocystis carinii [1]) does the source give for `COc1cc(NC(C)CCCN)c2ncccc2c1` (stereo not drawn) [PRIMAQUINE] here?
Its Activity is “inactive”.

What about the Activity (Canis familiaris [2]) of the same compound?
Its Activity is “Toxic”.

What about the Activity (Canis familiaris [3]) of the same compound?
The Activity was “Non-toxic”.

What about the Activity (Pneumocystis carinii [4]) of the same compound?
Its Activity is “inactive”.

Which Activity (Plasmodium berghei [5]) does the source give for `COc1cc(N[C@@H](C)CCCN)c2nccc(C)c2c1Oc1ccc(Cl)c(Cl)c1.O=C(O)CCC(=O)O` here?
The Activity was “Active”.

And the MST (Plasmodium berghei [6])?
The MST was 1.2 days.

And the Activity (Mus musculus)?
Its Activity is “Toxic”.

And the Activity (Plasmodium berghei [7])?
The Activity was “Active”.

What about the Activity (Plasmodium berghei [8]) of the same compound?
The Activity was “Active”.

And the MST (Plasmodium berghei [9])?
The MST was 6 days.

And the Activity (Canis familiaris [10])?
The Activity was “Toxic”.

And the Activity (Plasmodium berghei [11])?
Its Activity is “Active”.

And the inhibition in vivo at 0.4 mg/kg/day (Leishmania donovani [12])?
Its inhibition in vivo at 0.4 mg/kg/day is 41.2%.

What about the Activity (Plasmodium berghei [13]) of the same compound?
The Activity was “Active”.

What about the MST (Plasmodium berghei [14]) of the same compound?
Its MST is 0 days.

And the Activity (Plasmodium berghei [15])?
The Activity was “Active”.

And the Activity (Canis familiaris [16])?
The Activity was “Toxic”.

And the Activity (Pneumocystis carinii [17])?
The Activity was “Active”.

And the MST (Plasmodium berghei [18])?
Its MST is 3.4 days.

And the Activity (Pneumocystis carinii [19])?
Its Activity is “Active”.

What about the Activity (Pneumocystis carinii [20]) of the same compound?
The Activity was “Active”.

What about the MST (Plasmodium berghei [21]) of the same compound?
Its MST is 0 days.

What about the inhibition in vivo at 10 mg/kg/day (Leishmania donovani [22]) of the same compound?
The inhibition in vivo at 10 mg/kg/day was 99.6%.

And the Activity (Pneumocystis carinii [23])?
The Activity was “Active”.

What about the MST (Plasmodium berghei [24]) of the same compound?
Its MST is 0 days.

And the Activity (Plasmodium berghei [25])?
Its Activity is “Active”.

And the inhibition in vivo at 5 mg/kg/day (Leishmania donovani [26])?
The inhibition in vivo at 5 mg/kg/day was 65%.

What about the ΔMST (Plasmodium berghei [27]) of the same compound?
Its ΔMST is 0.6 days.

What about the Activity (Pneumocystis carinii [28]) of the same compound?
Its Activity is “Active”.

And the Activity (Canis familiaris [29])?
The Activity was “Toxic”.

And the Activity (Plasmodium berghei [30])?
Its Activity is “Active”.

What about the Activity (Canis familiaris [31]) of the same compound?
The Activity was “Toxic”.

What about the Activity (Pneumocystis carinii [32]) of the same compound?
The Activity was “Active”.

And the MST (Plasmodium berghei [33])?
The MST was 0 days.

What about the Activity (Plasmodium berghei [34]) of the same compound?
Its Activity is 27.4%.

What about the Activity (Plasmodium berghei [35]) of the same compound?
Its Activity is 1.1%.

What about the MST (Plasmodium berghei [36]) of the same compound?
Its MST is 11 days.

What about the Activity (Plasmodium berghei [37]) of the same compound?
Its Activity is 28.2%.
